Our source for the Activity and EC50 values is ChEMBL document CHEMBL4118275, “Synthesis of coumarin derivatives and their cytoprotective effects on t-BHP-induced oxidative damage in HepG2 cells” (Bioorg Med Chem Lett, 2018).

As usually defined, the EC50 is the midpoint of the concentration-response curve.

The structures appear in SMILES notation. Activity calls are given as the source filed them. No cut-off for these calls is given here.

Data set [1] deals with HepG2. Kind of data set: Cytoprotective activity against 100 uM t-BHP-induced oxidative stress in human HepG2 cells assessed as cell viability preincubated for 1 hr followed by t-BHP addition measured after 3 hrs by CCK-8 assay (reference value: 22%). Type of data set: functional. (In general: Tetrazolium dyes change colour on reduction, which living cells bring about.)
A short description of data set [2]: Antioxidant activity assessed as DPPH radical scavenging activity measured after 30 mins. Type of data set: functional. The essentials:
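DPPH radical scavenging was measured, and activity is given as EC50 in μM.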
On the technique in general: The DPPH test is a chemical assay of radical scavenging.

Data set [3] has as its system HepG2. The data set is described as follows: Cytotoxicity against human HepG2 cells at 10 uM. Type of data set: cell-based. The note with it: hepg2, 10 µM.
In data set [4] the test system is HepG2. The data set is described as follows: Cytoprotective activity against 1 mM t-BHP-induced oxidative stress in human HepG2 cells assessed as cell viability preincubated for 1 hr followed by t-BHP addition measured after 3 hrs by CCK-8 assay. Type of data set: functional.
Data set [5] deals with HepG2. Kind of data set: Cytoprotective activity against 100 uM t-BHP-induced cell damage in human HepG2 cells assessed as increase in mitochondrial membrane potential preincubated for 1 hr followed by t-BHP addition measured after 3 hrs by rhodamine 123 staining based fluorescence microscopy. Type of data set: functional. The essentials: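 HepG2 cells were pretreated with sample, then exposed to 100 μM t-BHP and stained with Rhodamine 123. Mitochondrial membrane potential was judged from fluorescence microscopy images against untreated control and t-BHP-only cells.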

Consider `O=c1c(O)c(-c2ccc(O)c(O)c2)oc2cc(O)cc(O)c12` [QUERCETIN], for which, in the data set on HepG2 [1], the Activity was 62%. In addition, the 50% effective concentration (EC50) in data set [2] turned out to be 0.17 µM.
On to `CC1(C)Oc2ccc3ccc(=O)oc3c2CC1OC(=O)/C=C/c1ccccc1` (stereo not given), for which, in the data set on HepG2 [3], the Activity result was “Non-Toxic”. For the same compound, in the data set on HepG2 [1], the outcome was inactive.
On to `CC1(C)Oc2ccc3ccc(=O)oc3c2CC1O` (stereo not given) [LOMATIN], for which the Activity result with HepG2 [3] is recorded as “Non-Toxic”. In the data set with HepG2 [1], the result was inactive.
Consider `COc1ccc(/C=C/C(=O)OC2Cc3c(ccc4ccc(=O)oc34)OC2(C)C)cc1` (stereo not given), for which the Activity result with HepG2 [3] was “Non-Toxic”. In the data set on HepG2 [1], the outcome was inactive.
As for `CC(C)(OC(=O)/C=C/c1ccc(O)cc1)C1Cc2cc3ccc(=O)oc3cc2O1` (stereo not given), in the data set on HepG2 [3], the Activity entry was “Non-Toxic”. For the same compound, the result with HepG2 [1] was inactive.
Consider `COC(=O)/C=C/c1ccc(O)c(O)c1` [METHYLCAFFEATE], for which the Activity in the data set with HepG2 [1] is 31%. The EC50 in data set [2] is 1.5 µM.
In the case of `CC(C)(O)C1Cc2cc3ccc(=O)oc3cc2O1` (stereo not given), the Activity result in the data set with HepG2 [3] was “Non-Toxic”. Moreover, the result in the data set with HepG2 [1] was inactive.
`CC1(C)Oc2cc3oc(=O)ccc3cc2CC1O` (stereo not given): in the data set on HepG2 [3], the Activity result was “Non-Toxic”. In the data set on HepG2 [1], the result was inactive.
For `CC(C)(OC(=O)/C=C/c1ccc(O)cc1)C1Cc2c(ccc3ccc(=O)oc23)O1` (stereo not given) the same measures were “Non-Toxic” and “inactive”.
Take `COc1ccc(/C=C/C(=O)OC2Cc3c(ccc4ccc(=O)oc34)OC2(C)C)cc1OC` (stereo not given): the Activity result with HepG2 [3] is “Non-Toxic”. In addition, in the data set on HepG2 [1], the outcome was inactive.
Consider `COc1cc(/C=C/C(=O)OC2Cc3c(ccc4ccc(=O)oc34)OC2(C)C)cc(OC)c1OC` (stereo not given), for which the Activity entry in the data set on HepG2 [3] was “Non-Toxic”. The outcome in the data set on HepG2 [1] was inactive.
Take `CC1(C)Oc2ccc3ccc(=O)oc3c2CC1OC(=O)/C=C/c1ccc(O)c(O)c1` (stereo not given): the Activity entry with HepG2 [3] is listed as “Non-Toxic”; with HepG2 [1] it was 86%; in the data set on HepG2 [4], 39%. Moreover, the EC50 in data set [2] came to 3.06 µM. For the same compound, in the data set on HepG2 [5], the result was Active.
In the case of `CC1(C)Oc2ccc3ccc(=O)oc3c2CC1OC(=O)/C=C/c1ccc(O)cc1` (stereo not given), the Activity result in the data set on HepG2 [3] is “Non-Toxic”. The outcome with HepG2 [1] was inactive.
For `CC(C)(O)C1Cc2c(ccc3ccc(=O)oc23)O1` (stereo not given) the same measures were “Non-Toxic” and “inactive”.
As for `COc1cc(/C=C/C(=O)OC2Cc3c(ccc4ccc(=O)oc34)OC2(C)C)ccc1O` (stereo not given), the Activity result with HepG2 [3] is reported as “Non-Toxic”. Also, the outcome in the data set with HepG2 [1] was inactive.
For `CC1(C)Oc2cc3oc(=O)ccc3cc2CC1OC(=O)/C=C/c1ccc(O)cc1` (stereo not given) the same measures were “Non-Toxic” and “inactive”.
